Assay results as given in ChEMBL document CHEMBL1125798, “Synthesis and biological activity of a series of diaryl-substituted alpha-cyano-beta-hydroxypropenamides, a new class of anthelmintic agents” (1991).

How the values were obtained:
Assay type in all cases: functional
Rodentolepis nana [1] = assay: The compound was tested for anthelmintic activity against mice, infected with parasite Hymenolepis nana at a dose of 1000(ppm in feed)
Method in brief: (§1)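 Compound was given in feed ad libitum from 24 h postinfection for 18 days, four mice per group. On day 19, N. dubius were counted in the duodenum and H. nana in the ileum. Result is % reduction of mean worm burden vs untreated control; ≤25% was recorded as 0.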

[2] = test system: Heligmosomoides polygyrus; assay: Anthelmintic activity against mice, infected with parasite Nematospiroides dubius, at a dose of 1000(ppm in feed); method in brief: as §1
[3] = test system: Heligmosomoides polygyrus; assay: Anthelmintic activity against mice, infected with parasite Nematospiroides dubius, at a dose of 125(ppm in feed); method in brief: as §1
Rodentolepis nana [4] = assay: The compound was tested for anthelmintic activity against mice, infected with parasite Hymenolepis nana at a dose of 62(ppm in feed); method in brief: as §1
Rodentolepis nana [5] = assay: The compound was tested for anthelmintic activity against mice, infected with parasite Hymenolepis nana at a dose of 125(ppm in feed); method in brief: as §1
[6] = test system: Heligmosomoides polygyrus; assay: Anthelmintic activity against mice, infected with parasite Nematospiroides dubius, at a dose of 62(ppm in feed); method in brief: as §1
[7] = test system: Heligmosomoides polygyrus; assay: Anthelmintic activity against mice infected with parasite Nematospiroides dubius, at a dose of 62(ppm in feed).; method in brief: as §1
Ovis aries [8] = assay: Anthelmintic activity against sheep, infected with Haemonchus contortus, at a dose of 20 mg/kg.
Method in brief: (§2)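 Merino ewes and wethers (12-15 months, 25-35 kg) received L3 intraruminally on day 0. Susceptible strains: H. contortus 6000, O. circumcincta 8000, T. colubriformis 8000. Benzimidazole-resistant strains: 8000, 9000, 9000. Animals were allocated by day-27 fecal egg count (n = 4-7) and given a single intraruminal dose in 0.5% carboxymethylcellulose saline. Adult worms in abomasum and small intestine were counted on day 35. Result is mean % reduction vs untreated controls.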

Ovis aries [9] = assay: Anthelmintic activity against sheep, infected with Trichostrongylus colubriformis, at a dose of 20 mg/kg.; method in brief: as §2
Ascaris suum [10] = assay: Effect on succinate formation by isolated Ascaris suum mitochondria at a concentration of 3 uM
Method in brief: (§3)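 Body-wall muscle mitochondria from adult A. suum (4-5 mg protein) were preincubated for 5 min at 30 °C, pH 7.4, with inhibitor in 170 mM mannitol, 50 mM sucrose, 10 mM 32Pi-phosphate, 1 mM MgCl2, 0.4 mM ADP and 0.1 unit hexokinase. Reaction was started with 10 mM malate and stopped after 15 min with perchloric acid. 32P-organic phosphate and succinate were measured in extracts; duplicate runs.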

Ascaris suum [11] = assay: Effect on incorporation of [32Pi] by isolated Ascaris suum mitochondria at a concentration of 50 uM.; method in brief: as §3
Ascaris suum [12] = assay: Effect on succinate formation by isolated Ascaris suum mitochondria at a concentration of 0 uM; method in brief: as §3
Ovis aries [13] = assay: Anthelmintic activity against sheep, infected with Ostertagia circumcincta, at a dose of 30 mg/kg.; method in brief: as §2
Ovis aries [14] = assay: Anthelmintic activity against sheep, infected with Haemonchus contortus, at a dose of 30 mg/kg.; method in brief: as §2
Ascaris suum [15] = assay: Effect on incorporation of [32Pi] by isolated Ascaris suum mitochondria at a concentration of 3 uM; method in brief: as §3
Ascaris suum [16] = assay: Effect on succinate formation by isolated Ascaris suum mitochondria at a concentration of 25 uM; method in brief: as §3
Rodentolepis nana [17] = assay: The compound was tested for anthelmintic activity against mice, infected with parasite Hymenolepis nana at a dose of 31(ppm in feed); method in brief: as §1
Ascaris suum [18] = assay: Effect on succinate formation by isolated Ascaris suum mitochondria at a concentration of 10 uM; method in brief: as §3
Ovis aries [19] = assay: Anthelmintic activity against sheep, infected with Trichostrongylus colubriformis, at a dose of 30 mg/kg.; method in brief: as §2
[20] = test system: Heligmosomoides polygyrus; assay: Anthelmintic activity against mice, infected with parasite Nematospiroides dubius, at a dose of 31(ppm in feed); method in brief: as §1
Ascaris suum [21] = assay: Effect on incorporation of [32Pi] by isolated Ascaris suum mitochondria at a concentration of 25 uM; method in brief: as §3
Ovis aries [22] = assay: Anthelmintic activity against sheep, infected with Ostertagia circumcincta, at a dose of 20 mg/kg.; method in brief: as §2
Rodentolepis nana [23] = assay: Anthelmintic activity against mice infected with parasite Hymenolepis nana at a dose of 62(ppm in feed).; method in brief: as §1
Ascaris suum [24] = assay: Effect on incorporation of [32Pi] by isolated Ascaris suum mitochondria at a concentration of 10 uM; method in brief: as §3
Ascaris suum [25] = assay: Effect on succinate formation by isolated Ascaris suum mitochondria at a concentration of 50 uM; method in brief: as §3
Ascaris suum [26] = assay: Effect on incorporation of [32Pi] by isolated Ascaris suum mitochondria at a concentration of 0 uM; method in brief: as §3
Rodentolepis nana [27] = assay: The compound was tested for anthelmintic activity against mice, infected with parasite Hymenolepis nana at a dose of 31 p.p.m. in feed; method in brief: as §1
[28] = test system: Heligmosomoides polygyrus; assay: Anthelmintic activity against mice, infected with parasite Nematospiroides dubius, at a dose of 31 p.p.m. in feed; method in brief: as §1
Rodentolepis nana [29] = assay: The compound was tested for anthelmintic activity against mice, infected with parasite Hymenolepis nana at a dose of 125 p.p.m. in feed; method in brief: as §1
[30] = test system: Heligmosomoides polygyrus; assay: Anthelmintic activity against mice, infected with parasite Nematospiroides dubius, at a dose of 125 ppm in feed; method in brief: as §1
[31] = test system: Heligmosomoides polygyrus; assay: Anthelmintic activity against mice, infected with parasite Nematospiroides dubius, at a dose of 875(ppm in feed); method in brief: as §1
Rodentolepis nana [32] = assay: The compound was tested for anthelmintic activity against mice, infected with parasite Hymenolepis nana at a dose of 875(ppm in feed); method in brief: as §1
[33] = test system: Heligmosomoides polygyrus; assay: Anthelmintic activity against mice, infected with parasite Nematospiroides dubius, at a dose of 250 pm in feed); method in brief: as §1
Rodentolepis nana [34] = assay: The compound was tested for anthelmintic activity against mice, infected with parasite Hymenolepis nana at a dose of 250(ppm in feed); method in brief: as §1
Rodentolepis nana [35] = assay: Anthelmintic activity against mice infected with parasite Hymenolepis nana at a dose of 125 ppm (in feed); method in brief: as §1
[36] = test system: Heligmosomoides polygyrus; assay: Anthelmintic activity against mice, infected with parasite Nematospiroides dubius, at a dose of 125 (ppm in feed); method in brief: as §1

Structure (SMILES): N#C/C(C(=O)Nc1ccccc1)=C(/O)c1ccccc1
- Reduction (Rodentolepis nana [1]): 0%
- Reduction [2]: 0%

Structure (SMILES): N#C/C(C(=O)Nc1ccc(C(F)(F)F)cc1)=C(/O)c1ccc(Br)cc1
- Reduction [3]: 99%
- Reduction (Rodentolepis nana [4]): 92%
- Reduction (Rodentolepis nana [5]): 100%
- Reduction [6]: 45%

Structure (SMILES): N#C/C(C(=O)Nc1ccc(C(F)(F)F)cc1)=C(/O)c1ccc(C(F)(F)F)cc1
- Reduction [7]: 100%
- Reduction (Ovis aries [8]): 100%
- Reduction (Ovis aries [9]): 0%
- EC (Ascaris suum [10]): 0.63 uM 15min-1 mg-1
- EC (Ascaris suum [11]): 0.05 uM 15min-1 mg-1
- EC (Ascaris suum [12]): 0.48 uM 15min-1 mg-1
- Reduction (Ovis aries [13]): 0%
- Reduction (Ovis aries [14]): 100%
- EC (Ascaris suum [15]): 0.35 uM 15min-1 mg-1
- EC (Ascaris suum [16]): 0.86 uM 15min-1 mg-1
- Reduction (Rodentolepis nana [17]): 0%
- EC (Ascaris suum [18]): 0.75 uM 15min-1 mg-1
- Reduction (Ovis aries [19]): 0%
- Reduction [20]: 76%
- EC (Ascaris suum [21]): 0.15 uM 15min-1 mg-1
- Reduction (Ovis aries [22]): 66%
- Reduction (Rodentolepis nana [23]): 0%
- EC (Ascaris suum [24]): 0.28 uM 15min-1 mg-1
- EC (Ascaris suum [25]): 1.17 uM 15min-1 mg-1
- EC (Ascaris suum [26]): 0.39 uM 15min-1 mg-1

Structure (SMILES): COC(=O)Nc1nc2cc([S+]([O-])c3ccccc3)ccc2[nH]1 (stereo unspecified) [OXFENDAZOLE]
- Reduction (Rodentolepis nana [27]): 0%
- Reduction [28]: 100%
- Reduction (Rodentolepis nana [29]): 100%
- Reduction [30]: 100%

Structure (SMILES): N#C/C(C(=O)Nc1ccc(C(F)(F)F)cc1)=C(/O)c1ccccc1
- Reduction [31]: 0%
- Reduction (Rodentolepis nana [32]): 0%

Structure (SMILES): N#C/C(C(=O)Nc1ccc([N+](=O)[O-])cc1)=C(/O)c1ccc(C(F)(F)F)cc1
- Reduction [33]: 100%
- Reduction (Rodentolepis nana [34]): 100%
- Reduction (Rodentolepis nana [35]): 0%
- Reduction [36]: 50%
